Data taken from ChEMBL document CHEMBL4261600 (Eur J Med Chem, 2018).
The source made the active and inactive calls.

Assays:
CDK9/Cyclin K = CDK9/Cyclin K (Homo sapiens, UniProt P50750); test: Inhibition of CDK9/Cyclin K (unknown origin) using PDKtide as substrate incubated at 37 degreeC for 1 hr followed by incubation at room temperature for 5 mins by ADP-Glo reagent based luminescence assay; type: protein-complex assay
[1] = molecular target: Cyclin-dependent kinase 7 (Homo sapiens) (UniProt P50613); test: Inhibition of CDK7 in human MEC1 cells assessed as decrease in RNA polymerase 2 phosphorylation at Ser 5 residues up to 3 uM after 2 hrs by immunoblotting analysis; type: cell-based
[2] = AUC (0 to t) in beagle dog at 10 mg/kg, po by LC-MS/MS analysis; type: ADME, organism-based, Canis lupus familiaris; conditions: in vivo
Procedure, shortened: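 Non-compartmental PK. Male SD rats 190-210 g, mice and beagle dogs acclimatized one week, fasted 12 h with water, split into iv and po groups (mice 48, rats 6, dogs 6). iv 3/3/2 mg/kg (mice/rats/dogs); po 10/20/10 mg/kg; vehicle DMSO in 5% glucose water. Blood at 2 or 5 to 720 min; plasma protein-precipitated with methanol, caffeine internal standard, LC-MS/MS.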

[3] = Oral bioavailability in Sprague-Dawley rat at 20 mg/kg by LC-MS/MS analysis; type: ADME, organism-based; conditions: in vivo
[4] = molecular target: Bone morphogenetic protein receptor type-1A (Homo sapiens) (UniProt P36894); test: Binding affinity to wild-type human partial length BMPR1A (Q214 to I532 residues) expressed in bacterial expression system assessed as remaining unbound target protein level at 1000 nM by Kinomescan method relative to control
Procedure, shortened: (§1)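 Profiled in a KINOMEscan binding panel with the inhibitor at a single concentration of 1 μM. Binding to each kinase was read out as percent of control, relative to a DMSO control. Strong binders were defined as those with a percent control value below 1.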

[5] = molecular target: Tyrosine-protein kinase CSK (Homo sapiens) (UniProt P41240); test: Binding affinity to wild-type human full length CSK (M1 to L450 residues) expressed in bacterial expression system assessed as remaining unbound target protein level at 1000 nM by Kinomescan method relative to control
Procedure, shortened: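 KINOMEscan competitive binding profile at 1 μM inhibitor. Remaining target binding reported as percent of DMSO control.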

[6] = molecular target: Mitogen-activated protein kinase 7 (Homo sapiens) (UniProt Q13164); test: Binding affinity to wild-type human partial length ERK5 (M1 to A409 residues) expressed in bacterial expression system assessed as remaining unbound target protein level at 1000 nM by Kinomescan method relative to control
[7] = molecular target: Rhodopsin kinase GRK1 (Homo sapiens) (UniProt Q15835); test: Binding affinity to wild-type human full length GRK1 (M1 to S563 residues) expressed in mammalian expression system assessed as remaining unbound target protein level at 1000 nM by Kinomescan method relative to control
Procedure, shortened: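 KINOMEscan competition binding panel run at 1 μM inhibitor; binding reported as percent of DMSO control (remaining target bound versus vehicle).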

[8] = molecular target: Mitogen-activated protein kinase kinase kinase kinase 1 (Homo sapiens) (UniProt Q92918); test: Binding affinity to wild-type human full length HPK1 (M1 to R799 residues) expressed in bacterial expression system assessed as remaining unbound target protein level at 1000 nM by Kinomescan method relative to control
Procedure, shortened: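 KINOMEscan competition binding profile across a panel of 468 kinases and mutants, with the inhibitor tested at a single concentration of 1 μM. Binding is reported as percent of control, meaning signal relative to a DMSO control.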

[9] = system: Mast/stem cell growth factor receptor Kit (Homo sapiens), P10721 [D816H]; test: Binding affinity to human partial length KIT D816H mutant (I571 to D952 residues) expressed in mammalian expression system assessed as remaining unbound target protein level at 1000 nM by Kinomescan method relative to control
Procedure, shortened: (§2)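 KINOMEscan competition-binding profiling across the panel of 468 kinases and mutants, with inhibitor tested at 1 μM. Binding is expressed as percent of control, with DMSO as the reference control.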

[10] = system: Mast/stem cell growth factor receptor Kit (Homo sapiens), P10721 [V559D,T670I]; test: Binding affinity to human partial length KIT V559D/T670I double mutant (Y545 to D952 residues) expressed in bacterial expression system assessed as remaining unbound target protein level at 1000 nM by Kinomescan method relative to control; procedure, shortened: as §2
[11] = system: Mast/stem cell growth factor receptor Kit (Homo sapiens), P10721 [V559D,V654A]; test: Binding affinity to human partial length KIT V559D/V654A double mutant (Y545 to D952 residues) expressed in bacterial expression system assessed as remaining unbound target protein level at 1000 nM by Kinomescan method relative to control; procedure, shortened: as §2
[12] = molecular target: Mitogen-activated protein kinase kinase kinase kinase 5 (Homo sapiens) (UniProt Q9Y4K4); test: Binding affinity to wild-type human partial length MAP4K5 (M1 to P297 residues) expressed in bacterial expression system assessed as remaining unbound target protein level at 1000 nM by Kinomescan method relative to control
Procedure, shortened: (§3)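 KINOMEscan binding panel of 468 kinases/mutants. Inhibitor was tested at a single concentration of 1 μM. Binding is reported as percent of control, defined relative to a DMSO control.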

[13] = molecular target: MAP/microtubule affinity-regulating kinase 4 (Homo sapiens) (UniProt Q96L34); test: Binding affinity to wild-type human partial length MARK4 (K29 to G340 residues) expressed in bacterial expression system assessed as remaining unbound target protein level at 1000 nM by Kinomescan method relative to control
[14] = molecular target: Platelet-derived growth factor receptor beta (Homo sapiens) (UniProt P09619); test: Binding affinity to wild-type human partial length PDGFRB (V582 to Y1009 residues) expressed in bacterial expression system assessed as remaining unbound target protein level at 1000 nM by Kinomescan method relative to control; procedure, shortened: as §3
[15] = molecular target: Phosphatidylinositol 4-phosphate 5-kinase type-1 alpha (Homo sapiens) (UniProt Q99755); test: Binding affinity to wild-type human full length PIP5K1A (M1 to H562 residues) expressed in bacterial expression system assessed as remaining unbound target protein level at 1000 nM by Kinomescan method relative to control; procedure, shortened: as §1
[16] = molecular target: Serine/threonine-protein kinase D1 (Homo sapiens) (UniProt Q15139); test: Binding affinity to wild-type human partial length PRKD1 (G551 to E870 residues) expressed in bacterial expression system assessed as remaining unbound target protein level at 1000 nM by Kinomescan method relative to control
[17] = system: Proto-oncogene tyrosine-protein kinase receptor Ret (Homo sapiens), P07949 [V804L]; test: Binding affinity to human partial length RET V804L mutant (E713 to D1014 residues) expressed in bacterial expression system assessed as remaining unbound target protein level at 1000 nM by Kinomescan method relative to control; procedure, shortened: as §2
[18] = molecular target: Serine/threonine-protein kinase TAO1 (Homo sapiens) (UniProt Q7L7X3); test: Binding affinity to wild-type human partial length TAOK1 (M1 to A320 residues) expressed in mammalian expression system assessed as remaining unbound target protein level at 1000 nM by Kinomescan method relative to control
Homo sapiens = species: Homo sapiens; test: Selectivity ratio of IC50 for recombinant GST-tagged inactive state of human CDK11 to IC50 for recombinant full length His-tagged human CDK9/CyclinT1

Sequence of Mitogen-activated protein kinase 7 (Homo sapiens) (Q13164 2-816 limits assumed): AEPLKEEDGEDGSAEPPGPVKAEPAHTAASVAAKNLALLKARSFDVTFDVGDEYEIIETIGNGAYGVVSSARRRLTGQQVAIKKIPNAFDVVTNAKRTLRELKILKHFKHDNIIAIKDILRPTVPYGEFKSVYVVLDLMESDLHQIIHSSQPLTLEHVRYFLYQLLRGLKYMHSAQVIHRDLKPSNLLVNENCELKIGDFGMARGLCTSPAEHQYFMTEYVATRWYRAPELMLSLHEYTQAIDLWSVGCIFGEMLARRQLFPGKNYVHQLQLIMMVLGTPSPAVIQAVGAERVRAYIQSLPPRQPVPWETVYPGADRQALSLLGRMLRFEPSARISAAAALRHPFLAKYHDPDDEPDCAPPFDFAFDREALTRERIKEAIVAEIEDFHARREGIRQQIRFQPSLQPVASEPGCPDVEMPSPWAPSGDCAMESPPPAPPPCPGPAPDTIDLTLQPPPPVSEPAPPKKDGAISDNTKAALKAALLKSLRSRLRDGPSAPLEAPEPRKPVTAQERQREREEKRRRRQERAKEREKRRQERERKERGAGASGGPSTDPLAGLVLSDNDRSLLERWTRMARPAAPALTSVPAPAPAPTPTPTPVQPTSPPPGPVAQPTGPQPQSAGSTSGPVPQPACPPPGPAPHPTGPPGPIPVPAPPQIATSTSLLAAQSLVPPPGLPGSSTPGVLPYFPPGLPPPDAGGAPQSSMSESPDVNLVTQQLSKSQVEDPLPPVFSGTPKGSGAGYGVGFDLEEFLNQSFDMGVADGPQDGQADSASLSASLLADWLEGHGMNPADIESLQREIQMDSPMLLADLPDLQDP
Sequence of CDK9/Cyclin K (P50750 whole entry): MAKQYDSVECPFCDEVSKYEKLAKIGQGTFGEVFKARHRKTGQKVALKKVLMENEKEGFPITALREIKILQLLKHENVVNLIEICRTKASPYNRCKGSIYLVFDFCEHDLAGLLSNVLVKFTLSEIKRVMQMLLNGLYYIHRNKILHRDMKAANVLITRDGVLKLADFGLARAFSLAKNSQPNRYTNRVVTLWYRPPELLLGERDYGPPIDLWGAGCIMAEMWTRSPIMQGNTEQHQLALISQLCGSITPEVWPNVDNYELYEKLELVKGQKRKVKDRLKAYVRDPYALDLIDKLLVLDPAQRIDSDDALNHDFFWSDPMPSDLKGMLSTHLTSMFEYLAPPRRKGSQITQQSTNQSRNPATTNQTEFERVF
Sequence of CDK9/Cyclin K (O75909 whole entry, further chain): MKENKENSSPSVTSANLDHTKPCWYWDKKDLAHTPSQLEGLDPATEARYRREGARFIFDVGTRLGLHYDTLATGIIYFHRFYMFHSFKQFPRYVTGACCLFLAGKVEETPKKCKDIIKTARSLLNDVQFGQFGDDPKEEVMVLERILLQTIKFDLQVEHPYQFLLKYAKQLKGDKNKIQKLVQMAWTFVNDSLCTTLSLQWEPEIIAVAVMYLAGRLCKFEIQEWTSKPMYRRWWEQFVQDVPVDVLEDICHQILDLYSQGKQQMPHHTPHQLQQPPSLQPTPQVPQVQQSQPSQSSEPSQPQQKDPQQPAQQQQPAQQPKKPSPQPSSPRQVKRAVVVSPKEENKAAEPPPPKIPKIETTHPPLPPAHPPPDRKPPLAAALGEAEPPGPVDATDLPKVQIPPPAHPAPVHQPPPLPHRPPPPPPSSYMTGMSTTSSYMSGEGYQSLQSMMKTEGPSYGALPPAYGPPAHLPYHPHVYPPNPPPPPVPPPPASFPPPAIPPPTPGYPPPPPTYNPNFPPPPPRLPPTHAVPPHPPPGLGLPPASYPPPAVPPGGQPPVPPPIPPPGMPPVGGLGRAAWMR
Sequence of Mitogen-activated protein kinase kinase kinase kinase 5 (Homo sapiens) (Q9Y4K4 whole entry, looked up, the tested form may be a part): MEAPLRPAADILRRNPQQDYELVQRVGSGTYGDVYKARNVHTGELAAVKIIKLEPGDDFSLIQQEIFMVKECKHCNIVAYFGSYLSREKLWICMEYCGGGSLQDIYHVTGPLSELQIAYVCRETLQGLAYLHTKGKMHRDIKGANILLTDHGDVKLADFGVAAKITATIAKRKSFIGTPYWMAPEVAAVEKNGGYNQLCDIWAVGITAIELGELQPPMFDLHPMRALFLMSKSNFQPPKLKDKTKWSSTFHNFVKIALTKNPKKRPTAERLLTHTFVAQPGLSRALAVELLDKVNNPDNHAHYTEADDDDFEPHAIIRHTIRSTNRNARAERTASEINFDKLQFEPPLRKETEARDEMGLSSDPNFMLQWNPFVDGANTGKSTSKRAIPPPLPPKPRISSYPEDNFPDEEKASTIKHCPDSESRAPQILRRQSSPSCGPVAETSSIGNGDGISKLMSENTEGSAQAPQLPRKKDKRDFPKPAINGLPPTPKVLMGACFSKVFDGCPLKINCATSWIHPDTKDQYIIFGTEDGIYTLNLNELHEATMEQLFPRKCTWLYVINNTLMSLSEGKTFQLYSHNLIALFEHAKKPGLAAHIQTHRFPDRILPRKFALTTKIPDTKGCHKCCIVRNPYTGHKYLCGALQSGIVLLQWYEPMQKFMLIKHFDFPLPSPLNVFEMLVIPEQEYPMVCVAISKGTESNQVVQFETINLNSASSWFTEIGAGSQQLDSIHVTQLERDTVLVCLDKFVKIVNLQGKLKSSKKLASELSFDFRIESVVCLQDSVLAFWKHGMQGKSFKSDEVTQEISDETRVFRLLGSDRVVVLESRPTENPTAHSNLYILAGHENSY
Sequence of Bone morphogenetic protein receptor type-1A (Homo sapiens) (P36894 whole entry, the tested form may be a part): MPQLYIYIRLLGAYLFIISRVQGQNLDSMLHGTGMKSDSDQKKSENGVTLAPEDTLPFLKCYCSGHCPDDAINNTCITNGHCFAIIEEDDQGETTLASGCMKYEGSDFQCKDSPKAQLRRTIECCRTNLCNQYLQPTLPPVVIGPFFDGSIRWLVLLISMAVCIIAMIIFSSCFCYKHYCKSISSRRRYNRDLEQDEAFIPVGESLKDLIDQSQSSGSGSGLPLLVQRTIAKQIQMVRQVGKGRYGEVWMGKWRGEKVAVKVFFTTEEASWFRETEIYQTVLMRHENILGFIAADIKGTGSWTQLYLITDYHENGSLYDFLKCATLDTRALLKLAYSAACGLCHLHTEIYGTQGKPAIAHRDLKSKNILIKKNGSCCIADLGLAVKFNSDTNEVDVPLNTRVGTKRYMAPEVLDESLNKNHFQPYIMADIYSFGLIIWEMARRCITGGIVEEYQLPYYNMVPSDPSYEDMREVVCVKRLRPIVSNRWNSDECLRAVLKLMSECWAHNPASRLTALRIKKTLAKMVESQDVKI
Sequence of Serine/threonine-protein kinase D1 (Homo sapiens) (Q15139 whole entry, the tested form may be a part): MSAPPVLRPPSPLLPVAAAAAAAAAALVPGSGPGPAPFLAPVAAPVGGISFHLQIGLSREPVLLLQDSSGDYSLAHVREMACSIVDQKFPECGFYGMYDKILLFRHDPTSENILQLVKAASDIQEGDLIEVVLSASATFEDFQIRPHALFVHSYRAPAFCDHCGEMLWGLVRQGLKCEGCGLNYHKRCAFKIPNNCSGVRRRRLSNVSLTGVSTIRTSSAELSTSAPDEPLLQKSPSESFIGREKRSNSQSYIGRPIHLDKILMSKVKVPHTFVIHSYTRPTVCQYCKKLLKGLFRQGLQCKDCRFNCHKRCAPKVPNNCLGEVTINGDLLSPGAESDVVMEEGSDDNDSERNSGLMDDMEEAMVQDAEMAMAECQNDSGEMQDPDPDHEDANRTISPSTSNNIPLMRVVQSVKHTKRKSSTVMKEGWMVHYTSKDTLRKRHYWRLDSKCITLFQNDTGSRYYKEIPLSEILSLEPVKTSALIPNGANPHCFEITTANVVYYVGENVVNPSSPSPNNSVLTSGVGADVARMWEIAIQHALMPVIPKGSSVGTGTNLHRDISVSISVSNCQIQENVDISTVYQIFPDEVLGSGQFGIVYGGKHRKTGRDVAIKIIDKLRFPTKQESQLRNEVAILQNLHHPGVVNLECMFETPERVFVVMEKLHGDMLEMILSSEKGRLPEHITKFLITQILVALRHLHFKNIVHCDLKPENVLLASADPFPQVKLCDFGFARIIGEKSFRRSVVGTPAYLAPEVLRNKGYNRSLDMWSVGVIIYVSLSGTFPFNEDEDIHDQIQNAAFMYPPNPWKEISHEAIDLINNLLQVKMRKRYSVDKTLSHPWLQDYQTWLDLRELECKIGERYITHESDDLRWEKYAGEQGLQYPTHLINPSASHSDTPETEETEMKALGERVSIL
Sequence of MAP/microtubule affinity-regulating kinase 4 (Homo sapiens) (Q96L34 whole entry, the tested form may be a part): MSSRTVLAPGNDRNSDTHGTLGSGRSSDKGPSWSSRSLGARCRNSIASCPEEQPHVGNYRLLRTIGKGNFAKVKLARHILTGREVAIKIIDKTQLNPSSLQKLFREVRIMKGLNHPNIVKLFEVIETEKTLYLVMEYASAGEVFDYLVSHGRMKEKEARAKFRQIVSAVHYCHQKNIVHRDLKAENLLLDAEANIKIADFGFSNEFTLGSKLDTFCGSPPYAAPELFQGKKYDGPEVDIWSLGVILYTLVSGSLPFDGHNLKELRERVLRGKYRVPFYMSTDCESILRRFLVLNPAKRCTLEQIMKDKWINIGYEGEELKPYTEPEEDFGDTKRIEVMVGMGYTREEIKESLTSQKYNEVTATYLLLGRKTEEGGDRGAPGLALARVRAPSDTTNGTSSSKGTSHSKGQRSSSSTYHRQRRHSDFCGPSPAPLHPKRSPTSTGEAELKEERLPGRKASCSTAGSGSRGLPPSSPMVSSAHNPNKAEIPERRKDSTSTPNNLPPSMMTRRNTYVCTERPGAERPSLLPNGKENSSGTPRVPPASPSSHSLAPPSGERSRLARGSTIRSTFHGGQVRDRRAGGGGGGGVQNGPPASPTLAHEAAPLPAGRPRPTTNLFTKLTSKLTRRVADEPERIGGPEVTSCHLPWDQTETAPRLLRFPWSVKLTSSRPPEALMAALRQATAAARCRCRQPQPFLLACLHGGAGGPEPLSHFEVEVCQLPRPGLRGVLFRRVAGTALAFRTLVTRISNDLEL

In the case of COCCN[C@H]1CC[C@H](Nc2cc(-c3csc(NCC4(C#N)CCOCC4)n3)c(Cl)cn2)CC1, the IC50 (CDK9/Cyclin K) is reported as 6 nM, the inhibition [1] is reported as “inactive” and the AUC(0-t) [2] is reported as 3940 ng·h/mL. For the same compound, the bioavailability [3] was 45.1%, the Activity [4] was 98% and the Activity [5] was 95%. It also gave an Activity [6] of 88%, an Activity [7] of 84% and an Activity [8] of 95%. It also gave an Activity [9] of 72%, an Activity [10] of 89% and an Activity [11] of 100%. It also gave an Activity [12] of 95%, an Activity [13] of 87% and an Activity [14] of 91%. For the same compound, the Activity [15] was 100%, the Activity [16] was 48% and the Activity [17] was 92%. The Activity [18] was 36% and the Ratio IC50 (Homo sapiens) was > 1000.
